{
  "source": "ChEMBL document CHEMBL2424603",
  "about": "“Design, synthesis, and biological and crystallographic evaluation of novel inhibitors of Plasmodium falciparum enoyl-ACP-reductase (PfFabI)” (J Med Chem, 2013)",
  "key": {"Plasmodium falciparum [1]": {"test_system": "Plasmodium falciparum", "assay": "Antiplasmodial activity against chloroquine/pyrimethamine-resistant Plasmodium falciparum K1 assessed as growth inhibition after […] by [3H]-hypoxanthine incorporation assay", "type": "functional, organism-based", "method_in_brief": "(§1)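 Tested against the chloroquine- and pyrimethamine-resistant K1 strain, with chloroquine as the standard drug. Growth was read by [3H]hypoxanthine incorporation. IC50 was taken from graphically plotted dose–response curves and averaged over at least two independent assays run in duplicate.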"}, "[2]": {"assay": "Selectivity index, ratio of IC50 for rat L6 cells to IC50 for chloroquine/pyrimethamine-resistant Plasmodium falciparum K1", "type": "toxicity, cell-based", "conditions": "rat L6 cells (cytotoxicity) versus Plasmodium falciparum K1, read-out: Ratio IC50", "method_in_brief": "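Ratio of the rat L6 cell growth-inhibition IC50 to the P. falciparum K1 IC50, calculated per WHO/TDR guidelines. Each cell IC50 is the average of at least two independent assays run in duplicate.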"}, "L6": {"test_system": "L6", "assay": "Cytotoxicity against rat L6 cells assessed as growth inhibition after 72 hrs by fluorometric analysis", "type": "cell-based", "conditions": "L6, 72 h", "method_in_brief": "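Mammalian L6 cell growth inhibition; IC50 taken as the average of at least two independent assays, each run in duplicate.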"}, "[3]": {"assay": "Inhibition of recombinant Plasmodium falciparum FabI using crotonoyl-CoA as substrate assessed as consumption of NADH after 10 mins", "method_in_brief": "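Recombinant PfFabI inhibition was followed spectrophotometrically. IC50 is the concentration giving 50% inhibition, reported as the mean of three independent experiments.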"}, "[4]": {"target": "T1, 3-oxoacyl-(Acyl-carrier protein) reductase (Plasmodium falciparum (isolate 3D7), UniProt Q8I2S7)", "T1 sequence (Q8I2S7 whole entry)": "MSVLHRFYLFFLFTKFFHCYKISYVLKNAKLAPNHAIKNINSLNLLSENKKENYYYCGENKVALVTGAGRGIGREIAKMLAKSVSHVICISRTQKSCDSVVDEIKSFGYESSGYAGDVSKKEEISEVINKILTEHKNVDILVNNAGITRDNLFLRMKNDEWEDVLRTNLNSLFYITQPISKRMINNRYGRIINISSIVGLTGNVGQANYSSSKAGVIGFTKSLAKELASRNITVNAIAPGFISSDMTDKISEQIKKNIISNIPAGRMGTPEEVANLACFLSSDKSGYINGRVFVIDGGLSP", "assay": "Inhibition of recombinant Plasmodium falciparum 3D7 FabG using acetoacetyl-CoA as substrate after 10 mins in presence of NADPH"}, "Fatty acid synthase": {"target": "T2, Fatty acid synthase (Plasmodium falciparum, UniProt Q965D7)", "T2 sequence (Q965D7 whole entry)": "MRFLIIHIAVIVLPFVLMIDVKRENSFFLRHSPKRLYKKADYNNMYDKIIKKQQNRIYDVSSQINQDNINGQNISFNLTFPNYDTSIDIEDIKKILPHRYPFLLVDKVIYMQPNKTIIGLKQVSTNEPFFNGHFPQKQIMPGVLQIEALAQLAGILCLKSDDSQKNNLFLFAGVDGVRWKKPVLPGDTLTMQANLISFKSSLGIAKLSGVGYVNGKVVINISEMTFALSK", "assay": "Inhibition of recombinant Plasmodium falciparum FabZ using crotonoyl-CoA as substrate after 10 mins", "method_in_brief": "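Recombinant enzymes PfFabG and PfFabZ were used. IC50 is the concentration giving 50% inhibition, reported as the mean of three independent experiments.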"}, "[5]": {"assay": "Inhibition of Plasmodium falciparum FabI using crotonoyl-CoA as substrate by UV-Vis spectrophotometric analysis in presence of NADH", "method_in_brief": "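Recombinant PfFabI enzyme, spectrophotometric read-out; IC50 (concentration giving 50% inhibition) reported as the mean of three independent experiments.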"}, "Plasmodium falciparum [6]": {"test_system": "Plasmodium falciparum", "assay": "Antiplasmodial activity against asexual blood stage form of Plasmodium falciparum assessed as growth inhibition after 72 hrs by [3H]-hypoxanthine incorporation assay", "type": "functional, organism-based", "method_in_brief": "as §1"}},
  "data": [
    {"smiles": "O=c1ccc2cc(Oc3ccc(Cl)cc3O)ccc2o1", "values": [
      {"measurement": "IC50", "setting": "Plasmodium falciparum [1]", "value": 10.7, "unit": "µM"},
      {"measurement": "selectivity ratio", "setting": "[2]", "value": 9},
      {"measurement": "IC50", "setting": "L6", "value": 96.2, "unit": "µM"},
      {"measurement": "IC50", "setting": "[3]", "value": 0.63, "unit": "µM"}
    ]},
    {"smiles": "Cc1cc(=O)oc2ccc(Oc3ccc(Cl)cc3O)cc12", "values": [
      {"measurement": "IC50", "setting": "Plasmodium falciparum [1]", "value": 15.6, "unit": "µM"},
      {"measurement": "selectivity ratio", "setting": "[2]", "value": 2.2},
      {"measurement": "IC50", "setting": "L6", "value": 35.5, "unit": "µM"},
      {"measurement": "IC50", "setting": "[3]", "value": 14.2, "unit": "µM"}
    ]},
    {"smiles": "CCc1cc(=O)oc2ccc(Oc3ccc(Cl)cc3O)cc12", "values": [
      {"measurement": "IC50", "setting": "Plasmodium falciparum [1]", "value": 5.6, "unit": "µM"},
      {"measurement": "selectivity ratio", "setting": "[2]", "value": 25.6},
      {"measurement": "IC50", "setting": "L6", "value": 142, "unit": "µM"},
      {"measurement": "IC50", "setting": "[3]", "value": 11, "unit": "µM"}
    ]},
    {"smiles": "O=c1ccc2ccc(Oc3ccc(Cl)cc3O)cc2o1", "values": [
      {"measurement": "IC50", "setting": "Plasmodium falciparum [1]", "value": 9.3, "unit": "µM"},
      {"measurement": "selectivity ratio", "setting": "[2]", "value": 20.1},
      {"measurement": "IC50", "setting": "L6", "value": 188, "unit": "µM"},
      {"measurement": "IC50", "setting": "[3]", "value": 2.7, "unit": "µM"}
    ]},
    {"smiles": "Cc1cc(=O)oc2cc(Oc3ccc(Cl)cc3O)ccc12", "values": [
      {"measurement": "IC50", "setting": "Plasmodium falciparum [1]", "value": 9.5, "unit": "µM"},
      {"measurement": "IC50", "setting": "[4]", "value": "> 100", "unit": "µM"},
      {"measurement": "selectivity ratio", "setting": "[2]", "value": 9},
      {"measurement": "IC50", "setting": "Fatty acid synthase", "value": "> 100", "unit": "µM"},
      {"measurement": "IC50", "setting": "L6", "value": 85.9, "unit": "µM"},
      {"measurement": "IC50", "setting": "[3]", "value": 0.25, "unit": "µM"}
    ]},
    {"smiles": "CCc1cc(=O)oc2cc(Oc3ccc(Cl)cc3O)ccc12", "values": [
      {"measurement": "IC50", "setting": "Plasmodium falciparum [1]", "value": 5.7, "unit": "µM"},
      {"measurement": "IC50", "setting": "[4]", "value": "> 100", "unit": "µM"},
      {"measurement": "selectivity ratio", "setting": "[2]", "value": 14.9},
      {"measurement": "IC50", "setting": "Fatty acid synthase", "value": "> 100", "unit": "µM"},
      {"measurement": "IC50", "setting": "L6", "value": 84.8, "unit": "µM"},
      {"measurement": "IC50", "setting": "[3]", "value": 0.27, "unit": "µM"}
    ]},
    {"smiles": "O=c1oc2ccccc2cc1Oc1ccc(Cl)cc1O", "values": [
      {"measurement": "IC50", "setting": "Plasmodium falciparum [1]", "value": 15, "unit": "µM"},
      {"measurement": "IC50", "setting": "[4]", "value": "> 100", "unit": "µM"},
      {"measurement": "selectivity ratio", "setting": "[2]", "value": 7.2},
      {"measurement": "IC50", "setting": "Fatty acid synthase", "value": "> 100", "unit": "µM"},
      {"measurement": "IC50", "setting": "L6", "value": 108, "unit": "µM"},
      {"measurement": "IC50", "setting": "[3]", "value": 5.5, "unit": "µM"}
    ]},
    {"smiles": "O=c1oc2ccc(O)cc2cc1Oc1ccc(Cl)cc1O", "values": [
      {"measurement": "IC50", "setting": "Plasmodium falciparum [1]", "value": "> 15", "unit": "µM"},
      {"measurement": "IC50", "setting": "[4]", "value": "> 100", "unit": "µM"},
      {"measurement": "IC50", "setting": "Fatty acid synthase", "value": "> 100", "unit": "µM"},
      {"measurement": "IC50", "setting": "L6", "value": 134, "unit": "µM"},
      {"measurement": "IC50", "setting": "[3]", "value": 14, "unit": "µM"}
    ]},
    {"smiles": "O=c1oc2cc(O)ccc2cc1Oc1ccc(Cl)cc1O", "values": [
      {"measurement": "IC50", "setting": "Plasmodium falciparum [1]", "value": "> 15", "unit": "µM"},
      {"measurement": "IC50", "setting": "[4]", "value": 99, "unit": "µM"},
      {"measurement": "IC50", "setting": "Fatty acid synthase", "value": 16.3, "unit": "µM"},
      {"measurement": "IC50", "setting": "L6", "value": 144, "unit": "µM"},
      {"measurement": "IC50", "setting": "[3]", "value": 6, "unit": "µM"}
    ]},
    {"smiles": "O=c1oc2cc(O)cc(O)c2cc1Oc1ccc(Cl)cc1O", "values": [
      {"measurement": "IC50", "setting": "Plasmodium falciparum [1]", "value": "> 15", "unit": "µM"},
      {"measurement": "IC50", "setting": "[4]", "value": "> 100", "unit": "µM"},
      {"measurement": "IC50", "setting": "Fatty acid synthase", "value": 90, "unit": "µM"},
      {"measurement": "IC50", "setting": "L6", "value": 128, "unit": "µM"},
      {"measurement": "IC50", "setting": "[3]", "value": 44, "unit": "µM"}
    ]},
    {"smiles": "Cc1c(Oc2ccc(Cl)cc2O)c(=O)oc2ccccc12", "values": [
      {"measurement": "IC50", "setting": "Plasmodium falciparum [1]", "value": "> 15", "unit": "µM"},
      {"measurement": "IC50", "setting": "[4]", "value": "> 100", "unit": "µM"},
      {"measurement": "IC50", "setting": "Fatty acid synthase", "value": 13, "unit": "µM"},
      {"measurement": "IC50", "setting": "L6", "value": 51.5, "unit": "µM"},
      {"measurement": "IC50", "setting": "[3]", "value": 12, "unit": "µM"}
    ]},
    {"smiles": "Cc1c(Oc2ccc(Cl)cc2O)c(=O)oc2cc(O)ccc12", "values": [
      {"measurement": "IC50", "setting": "Plasmodium falciparum [1]", "value": "> 15", "unit": "µM"},
      {"measurement": "IC50", "setting": "[4]", "value": "> 100", "unit": "µM"},
      {"measurement": "IC50", "setting": "Fatty acid synthase", "value": 28, "unit": "µM"},
      {"measurement": "IC50", "setting": "L6", "value": 96.3, "unit": "µM"},
      {"measurement": "IC50", "setting": "[3]", "value": 15, "unit": "µM"}
    ]},
    {"smiles": "O=c1oc2cc(O)ccc2cc1-c1ccc(Oc2ccc(Cl)cc2O)cc1", "values": [
      {"measurement": "IC50", "setting": "Plasmodium falciparum [1]", "value": 8, "unit": "µM"},
      {"measurement": "IC50", "setting": "[4]", "value": "> 100", "unit": "µM"},
      {"measurement": "selectivity ratio", "setting": "[2]", "value": 5.1},
      {"measurement": "IC50", "setting": "Fatty acid synthase", "value": 10, "unit": "µM"},
      {"measurement": "IC50", "setting": "L6", "value": 41, "unit": "µM"},
      {"measurement": "IC50", "setting": "[3]", "value": 0.45, "unit": "µM"}
    ]},
    {"smiles": "O=C(O[C@@H]1Cc2c(O)cc(O)cc2O[C@@H]1c1cc(O)c(O)c(O)c1)c1cc(O)c(O)c(O)c1", "note": "[EPIGALOCATECHIN GALLATE]", "values": [
      {"measurement": "IC50", "setting": "Fatty acid synthase", "value": 0.03, "unit": "µM"}
    ]},
    {"smiles": "COc1cc([C@@H]2c3cc4c(cc3[C@H](O)[C@H]3COC(=O)[C@H]23)OCO4)cc(OC)c1OC", "note": "[PODOFILOX]", "values": [
      {"measurement": "IC50", "setting": "L6", "value": 0.006, "unit": "µM"}
    ]},
    {"smiles": "Oc1cc(Cl)ccc1Oc1ccc(Cl)cc1Cl", "note": "[TRICLOSAN]", "values": [
      {"measurement": "IC50", "setting": "Plasmodium falciparum [1]", "value": 1.51, "unit": "µM"},
      {"measurement": "IC50", "setting": "[5]", "value": 0.05, "unit": "µM"},
      {"measurement": "IC50", "setting": "[3]", "value": 0.05, "unit": "µM"},
      {"measurement": "IC50", "setting": "Plasmodium falciparum [6]", "value": 1, "unit": "µM"}
    ]}
  ]
}
